Source: PubChem (several laboratories)
Most compounds without a hit are left out; they make up all but 6.7% or so of the library.
CHOP inhibitor = CHOP inhibition in unfolded protein response | inhibition, % at 10 µM | CHO-K1 CHOP-promoter luciferase, tunicamycin-induced, 15-18 h | 220,000 tested, 3.8% active | AID 2732;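 active means compounds that reduced the stress-induced luciferase reporter signal by more than about 70% of percent inhibition, limit read from the data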;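 further: 0% = tunicamycin plus vehicle and 100% = wells without tunicamycin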
GRIN3A LBD mod = modulates the human NR3A ligand-binding domain. NR3A LBD differential scanning fluorimetry, Tm shift; 0% = protein alone, 100% = glycine-bound protein. Tm shift relative to glycine control, % at 25 µM. 340,000 tested, 2.5% active. AID 1259313;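 active means melting temperature shift of at least 10% of the positive control shift, at one fixed dose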
CSC inhib = cancer stem cell inhibition; cancer stem cell-like cells viability, luminescence; inhibition, % at 7.5 µM; 300,000 tested, 1.1% active; in the data active means inhibition above about 75%; tested in HMLE shEcad cells
Beta apoptosis = blocks beta cell apoptosis | INS-1E cytokine-induced death, ATP luminescence, 48 h; percent of positive-control rescue, neutral wells zero | protection from apoptosis, % (test concentration not listed) | 300,000 tested, 0.8% active;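 active means Every replicate reaches about 75%, or at least half do and their mean reaches it too, limit read from the data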;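 further: 0% = cytokine-treated negative control wells and 100% = positive control rescue; higher means more ATP so stronger rescue from cytokine killing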
T cruzi inh = T. cruzi replication inhibition. T. cruzi beta-gal in NIH3T3, luminescence, 90 h. inhibition, % (test concentration not listed). 300,000 tested, 1.4% active. AID 1885;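 active means mean inhibition across valid replicates above about 55%, limit read from the data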;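 further: signal also drops with host cell toxicity which is not excluded here; 0% = plate median of DMSO wells and 100% = zero luminescence signal; higher percent means less beta-gal luminescence so fewer parasites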
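Assay system: NIH/3T3 fibroblasts plus reporter T. cruzi. Amount: NIH/3T3 cells, 5,000 per well. Buffer or medium: DMEM, 2% fetal bovine serum. Doses: compound pinned at 50 nL/well, DMSO. Schedule: ≥90 h infection period, 3 h prior cell attachment. Signal: luminescent β-galactosidase signal after 60 min lysis. Read-out: parasite load inhibition, %.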
PREPL inhibitor = inhibits the human prolyl oligopeptidase-like enzyme; 320,000 tested, 0.68% active; inhibition, % at 5.96 µM; recombinant PREPL, fluorescence polarization activity-based probe; Q4J6C6; in the data active means inhibition above about 43%;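 further: 0% = enzyme with DMSO and 100% = wells lacking enzyme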
Target sequence (Q4J6C6 whole entry, looked up): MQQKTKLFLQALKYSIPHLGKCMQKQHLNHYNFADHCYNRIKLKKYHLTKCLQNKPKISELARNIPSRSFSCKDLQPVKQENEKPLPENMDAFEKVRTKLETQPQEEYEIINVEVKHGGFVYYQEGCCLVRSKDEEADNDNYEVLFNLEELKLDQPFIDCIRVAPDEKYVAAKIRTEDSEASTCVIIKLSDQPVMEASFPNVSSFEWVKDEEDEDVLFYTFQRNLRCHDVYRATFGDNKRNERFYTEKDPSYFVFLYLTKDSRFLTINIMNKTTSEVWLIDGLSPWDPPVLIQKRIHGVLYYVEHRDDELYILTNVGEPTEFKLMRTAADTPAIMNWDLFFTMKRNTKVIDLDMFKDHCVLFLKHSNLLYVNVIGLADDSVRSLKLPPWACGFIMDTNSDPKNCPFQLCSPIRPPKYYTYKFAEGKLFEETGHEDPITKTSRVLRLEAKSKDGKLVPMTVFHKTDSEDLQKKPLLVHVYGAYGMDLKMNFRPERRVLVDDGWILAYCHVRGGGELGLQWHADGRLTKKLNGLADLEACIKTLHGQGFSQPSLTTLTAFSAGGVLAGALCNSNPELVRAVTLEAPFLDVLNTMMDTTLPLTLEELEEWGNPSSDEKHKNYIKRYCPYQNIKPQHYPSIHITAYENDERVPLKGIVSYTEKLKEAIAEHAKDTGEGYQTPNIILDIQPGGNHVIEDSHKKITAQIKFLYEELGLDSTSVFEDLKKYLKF
The depositor's hits bear a star; nt = no result given; ! = a repeat was not active.

SMILES	CHOP inhibitor	GRIN3A LBD mod	CSC inhib	Beta apoptosis	T cruzi inh	PREPL inhibitor
CCOc1cc(C2C(C#N)=C(N)Oc3c2c(=O)oc2ccccc32)ccc1OC(=O)c1cccs1 (stereo not given)	18	20*	-1	0	-7	16
COc1ccc(NC(=O)c2cn(CCC#N)nc2-c2cccc([N+](=O)[O-])c2)cc1	-8	-3	-6	0	-2	1
Cc1ccc2c(C)c3ccc4ccccc4c3c[n+]2c1	nt	1	nt	nt	nt	nt
COc1ccc(/C=N\N=C(N)N)cc1	1	-3	-4	-1	62*	-2
C=C(C=O)C[C@@H]1C[C@H](O)C2OC3C[C@]4(C)OC5/C=C\CC6OC7C(CC=CCC6OC5CCCC4OC3CC2O1)OC1CC2OC3CC(=O)OC3C[C@@H](C)C[C@@]2(C)OC1C[C@@H]7C (stereo not given in full)	107*	9	104*	124*	33	7
C[C@]12CCC(=O)C(O)=C1CC[C@@H]1[C@@H]2CC[C@]2(C)C(=O)CC[C@@H]12	-5	12*	-13	-11	3	-4
CC1=C(C)CC2(CC1)C(=O)NC(=O)NC2=O	nt	2	nt	nt	nt	nt
COc1ccc(Br)cc1CN1CCN(CCO)CC1	6	-1	-8	-2	-10	3
COC(=O)C1=C(c2ccc(-c3ccccc3)c(F)c2)C[C@@H]2CC[C@H]1N2C(=O)N1CCOCC1	nt	0	18	67	nt	17
O=C(Oc1c(Cl)cc(Cl)c2ccccc12)N1CCCCC1	77*	2	15	6	nt	8
COC(=O)C1=C(c2cccc(C#N)c2)C[C@@H]2CC[C@H]1N2C(=O)NCCOc1ccc(OC)cc1	nt	-1	-10	-1	nt	-5
COC(=O)C1=C(c2ccc3ccccc3c2)C[C@@H]2CC[C@H]1N2C(=O)NC1CC1	nt	-3	-7	1	nt	4
CCOC(=O)C(O)(c1ccc(NC(=O)c2ccc(Cl)c(Cl)c2)cc1)C(F)(F)F (stereo not given)	3	11*	26	6	51	1
CS(=N)(=O)CC[C@H](N)C(=O)O (stereo not given in full)	-6	nt	nt	nt	nt	nt
CCOP(=O)(OCC)C(NC(=O)Cc1ccccc1)C(Cl)(Cl)Cl (stereo not given)	22	-1	-14	-4	0	4
Clc1ccc(COC(Cn2ccnc2)c2ccc(Cl)cc2Cl)cc1 (stereo not given)	45	3	64	16	47	-14
COc1ccc(Oc2cc(NC(=O)c3nn(C)cc3[N+](=O)[O-])cc([N+](=O)[O-])c2)cc1	-54	15*	nt	2	-1	17
COC(=O)c1ccc(NC(=O)CSc2nc3ccc(N4C(=O)C5C6C=CC(C6)C5C4=O)cc3s2)cc1 (stereo not given)	3	12*	32	5	6	-5
Cc1sc2c(c1C)C(c1ccc(C(C)(C)C)cc1)=NCC(=O)N2CC(=O)Nc1nccs1	84*	-5	-2	4	37	1
NC(N)=NOCC[C@H](N)C(=O)O	-22	nt	nt	nt	nt	nt
CN(C)c1nc(OCCNC(=O)COc2ccc(Cl)cc2Cl)nc(N2CCCCC2)n1	94*	-2	-7	-5	34	2
Cc1ccc(-n2c(O)c(/C=N/Nc3ccccc3)c(=O)[nH]c2=O)cc1C	14	-1	71	-7	26	11
Cc1cc(Br)c(NC(=O)CN2CC=C(c3ccccc3)CC2)c(Br)c1	37	-2	nt	-4	72*	-8
O=c1c2ccccc2[se]n1-c1ccccc1	35	32*	nt	nt	-26	13
O=c1[nH]c(=S)n(C2CC2)c(O)c1C=Nc1ccc2c(c1)OCO2	-29	-2	-6	nt	-18	8
COc1ccccc1N1CCN(Cc2cc(C)c(C)cc2O)CC1	28	0	14	-6	-5	18
CCCCCCC(C)(C)c1ccc([C@@H]2C[C@H](O)CC[C@H]2CCCO)c(O)c1	-25	-40	103*	6	nt	0
